# An excerpt weighted towards active compounds, which were near 2.1% of everything screened.
# Hck-Nef inh: human Hck-Nef kinase inhibition; Recombinant Hck-YEEI plus Nef, Z-Lyte FRET kinase assay; P08631; inhibition, % at 20 µM; actives 0.68% (n = 220,000);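 active = Hck-Nef kinase inhibition above about 50%, limit read from the data; inactive = inhibition below that limit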;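 also: 0% = DMSO with Hck plus Nef and 100% = Hck alone without Nef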
# Runt-SMMHC FRET: Runt domain-CBFb-SMMHC interaction inhibition; Q01196+Q13951; Cerulean-Runt/Venus-CBFb-SMMHC FRET ratio 530/480, 1 h; actives 0.74% (n = 220,000); inhibition, % at 20 µM; AID 1434;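 active = mean inhibition across duplicate retests at 20 µM reaching about 50%, limit read from the data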;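 also: 0% = DMSO wells and 100% = wells with excess untagged CBFb-SMMHC; inhibitors lower the FRET ratio by blocking Runt binding to CBFb-SMMHC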
# Target sequence (Q01196 whole entry, looked up, the tested form may be a part): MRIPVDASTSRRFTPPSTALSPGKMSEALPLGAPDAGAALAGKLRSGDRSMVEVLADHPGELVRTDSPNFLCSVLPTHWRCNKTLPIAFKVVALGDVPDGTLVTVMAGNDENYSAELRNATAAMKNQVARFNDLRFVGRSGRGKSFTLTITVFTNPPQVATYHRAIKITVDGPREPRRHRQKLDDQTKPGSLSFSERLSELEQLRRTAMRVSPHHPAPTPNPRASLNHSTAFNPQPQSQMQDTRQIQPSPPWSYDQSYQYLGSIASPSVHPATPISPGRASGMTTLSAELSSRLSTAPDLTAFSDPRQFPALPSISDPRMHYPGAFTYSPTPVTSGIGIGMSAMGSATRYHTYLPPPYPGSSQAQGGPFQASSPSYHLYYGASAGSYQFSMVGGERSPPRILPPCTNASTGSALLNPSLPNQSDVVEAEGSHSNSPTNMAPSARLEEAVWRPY
# Target sequence (Q13951 whole entry, looked up, the tested form may be a part): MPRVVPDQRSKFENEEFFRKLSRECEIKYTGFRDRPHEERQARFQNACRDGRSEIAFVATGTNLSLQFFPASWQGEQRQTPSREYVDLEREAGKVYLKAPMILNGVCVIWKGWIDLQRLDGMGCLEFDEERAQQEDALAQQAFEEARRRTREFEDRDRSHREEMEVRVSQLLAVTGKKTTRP
# TbHK1 inh: T. brucei hexokinase 1 inhibition; inhibition, % at 10 µM; actives 0.11% (n = 220,000); recombinant TbHK1, G6PDH-coupled NADH A340; AID 1430;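 active = inhibition of 50% or more in the single-dose primary screen; inactive = inhibition below 50%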
# RanGTP-Impb inh: disruptors of Ran-importin-beta complex formation – biochemical, FRET, CFP-Ran, YFP-importin-beta, homogeneous, primary screen; cell-free CFP-Ran/YFP-importin-beta FRET ratio; inhibition, % (concentration not given with the values); actives 1.1% (n = 300,000);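 active = more than half of the replicate wells show a fall in the fluorescence ratio signal beyond about 16%, limit read from the data, passing the limit was not always enough; inconclusive = exactly half of the replicate wells pass the set limit; inactive = fewer than half of replicates pass the limit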;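 also: 0% = DMSO wells and 100% = Ran loaded with GDP instead of GTP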
# p97 inhibitor: blocks human p97 ATPase activity | P55072 | recombinant p97 ATPase, Kinase-Glo ATP luminescence, 3 h | inhibition, % at 8 µM | actives 0.42% (n = 220,000) | AID 1481; in the data active = inhibition above about 15%;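 also: 0% = DMSO vehicle and 100% = wells lacking enzyme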
# Runt-CBFb FRET: Runt domain-CBFb interaction inhibition; Q01196+Q13951; Cerulean-Runt/Venus-CBFb FRET ratio 530/480, 1 h; inhibition, % at 20 µM; actives 0.46% (n = 220,000);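 active = inhibition over about 50% at 20 µM in the single-dose screen, limit read from the data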;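 also: 0% = DMSO wells and 100% = excess unlabeled CBFb competitor control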
#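 System: Cerulean-labeled Runt domain protein | Quantity: 100 nM of each labeled protein | Schedule: 1 h compound exposure, room temperature | Detection: Fluorescence energy transfer, 422 nm excitation, 530/480 nm emission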
# * hit, by the source's call; ? = inconclusive; . = no result shown.
SMILES,Hck-Nef inh,Runt-SMMHC FRET,TbHK1 inh,RanGTP-Impb inh,p97 inhibitor,Runt-CBFb FRET
O=C(Cc1nc2ccccc2[nH]1)NCc1ccco1,0.0,9.8,2.2,35.0*,4.0,12.2
O=C(NC1CCCC1)C(c1ccc(F)cc1)N(Cc1ccc(Cl)cc1)C(=O)CCl (stereo unspecified),-0.3,0.2,35.8,-0.9,-1.2,1.3
CNC(=O)c1cc2c(=O)n3cc(C)ccc3nc2n(Cc2ccco2)c1=N,.,41.9,.,.,.,88.1*
Cc1cccc(NC(=O)CN2C(=O)S/C(=C\c3ccc(-c4cccc(C(=O)O)c4C)o3)C2=O)c1,-9.3,54.4,11.3,41.4*,5.5,30.6
CSc1ccccc1NC(=O)Cc1ccccc1,13.2,-2.3,1.0,-2.9,4.8,-2.3
CCOC(=O)CNC(=S)N(Cc1ccco1)Cc1ccccc1Cl,.,.,.,-2.3,.,.
Cc1cc(NCCCN2CCOCC2)n2c(nc3ccccc32)c1C#N,75.3*,36.7,4.9,30.0*,2.8,19.0
C(=N\Nc1nc2ccccc2[nH]1)/c1ccccc1,18.9,.,-39.7,-2.2,4.4,.
Cc1ccccc1NC1=CC(=O)CC(C)(C)C1,6.4,-2.8,-5.3,4.2,-4.3,1.7
COC(=O)c1scc2c(=O)cc(C(F)(F)F)[nH]c12,-126.4,83.7*,3.2,116.9*,-5.2,9.5
O=c1c2ccccc2[nH]c2ccc(O)cc12,.,.,.,166.3*,.,.
COc1ccc(/C=C2/SC(=O)N(CCC(=O)Nc3ccc(C)cc3)C2=O)cc1OC,3.1,-2.6,-9.0,-4.1,6.9,-3.0
COc1ccc2c(c1OC)C(=O)N(c1ccc(C)c(C)c1)C2=O,-11.0,-10.2,-0.6,74.9*,0.1,-1.2
COc1cc2c(cc1NC(=O)COC(=O)/C=C/c1ccc([N+](=O)[O-])cc1)oc1ccccc12,27.6,-3.0,-9.6,-2.7,14.6*,-0.7
CC1(C)CC(=O)C=C(Nc2ccc(OCC(F)(F)C(F)F)cc2)C1,1.1,0.4,-25.1,30.0*,-5.8,-1.7
CC(=O)c1sc(C(C)(C)C)cc1NC(=O)CCC(=O)O,8.1,-0.4,23.5,-0.7,1.8,1.0
Cc1cc(C)c2c(=O)n(CC(=O)Nc3cccc(F)c3)sc2n1,-144.5,64.8*,20.9,-0.5,2.4,-7.7
O=C(O)/C=C/c1ccc(S(=O)(=O)Nc2ccc3[nH]c(=O)[nH]c3c2)cc1,.,.,.,27.1*,.,.
Clc1ccc(-c2nc(N3CCCCC3)nc3ccccc23)cc1,3.1,87.6*,3.3,25.3*,2.6,4.7
CCC(C)Sc1ccc(-c2nc3cnccn3c2NC2CCCCC2)cc1 (stereo unspecified),.,.,.,30.1*,.,.
S=C(NCCCN1CCOCC1)Nc1ccc(Nc2ccccc2)cc1,6.3,1.4,-1.4,-4.4,-0.4,4.9
O=C(NC1CCCCCC1)c1ccc2nc3cc(Cl)ccc3c(=O)n2c1,26.3,0.4,-6.3,12.0,4.0,6.8
CC1=NN(c2ccc(F)cc2)C(=O)C1C(c1cccc(O)c1)c1c(C)[nH]n(-c2ccc(F)cc2)c1=O (stereo unspecified),-0.7,3.4,-7.6,2.3,33.2*,1.1
COC(=O)C(C)N1C(=O)S/C(=C\c2ccc(-c3ccc(C(=O)O)cc3C)o2)C1=O (stereo unspecified),.,.,.,17.3*,.,.
COc1ccc(CCn2c(SCC(=O)Nc3cc(C)on3)nc3ccccc3c2=O)cc1OC,7.9,5.5,-7.7,-1.1,6.2,2.0
SMILES,Hck-Nef inh,Runt-SMMHC FRET,TbHK1 inh,RanGTP-Impb inh,p97 inhibitor,Runt-CBFb FRET
Cc1ccc2sc(C)[n+](CCCS(=O)(=O)[O-])c2c1,-3.2,36.0,-3.6,1.6,2.1,44.8
COc1ccc2cc(C(=O)NCc3ccco3)c(=O)oc2c1,3.7,76.8*,-19.9,?,1.0,35.1
Nc1c(C=C2C=CC(=O)C=C2)c(=O)nc2sc(CC(=O)N3CCOCC3)nn12,.,.,.,6.9,.,.
O=C(O)CCCC(=O)N1CCN(c2nc(-c3ccccc3Cl)c3cc(Br)ccc3n2)CC1,.,.,.,35.4*,.,.
CSc1nc(-c2ccc(Cl)cc2)c(C#N)c(=O)n1C,17.9,0.3,-2.7,0.0,3.7,3.5
C=CCNC(=O)/C(C#N)=C/c1c(N2CCN(c3ccccc3)CC2)nc2c(C)cccn2c1=O,.,.,.,27.6*,.,.
Cc1ccc(S(=O)(=O)NC(=O)COc2ccccc2C(N)=O)cc1,0.3,-3.9,-0.7,28.0*,-1.3,1.7
Cc1ccc2[nH]c3ccccc3c(=O)c2c1,.,.,.,114.0*,.,.
CCOC(=O)C(NC(=O)c1ccccc1OCC)(Nc1ncccn1)C(F)(F)F (stereo unspecified),0.6,2.4,-3.5,-3.3,2.6,-5.2
N=c1c(S(=O)(=O)c2ccccc2)cc2c(=O)n3ccccc3nc2n1Cc1ccco1,22.2,.,-7.7,85.1*,10.7,12.5
CCOc1ccccc1-c1nc(-c2cc3ccccc3nc2OC)no1,0.1,-2.7,-5.6,?,1.1,-2.4
Cc1c(Cc2ccc3c(c2)OCO3)sc(NC(=O)C(C)(C)C)c1C#N,-0.6,2.3,-2.1,6.1,-12.4,1.2
CCN1CCc2c(C#N)c(N3CCOCC3)nc(NCCO)c2C1,1.5,62.5*,-14.3,54.3*,3.1,33.1
COc1ccc([N+](=O)[O-])cc1NC(=O)c1ccccc1N(C)S(C)(=O)=O,11.0,-14.3,-15.8,-2.8,2.6,0.5
COc1cc(C(=O)NCCCNc2nc3c(C)cc(C)cc3cc2C#N)cc(OC)c1OC,34.1,22.9,-4.6,2.1,10.9,16.4
N#Cc1sc2nc(-c3cccs3)cc(-c3ccc(F)cc3)c2c1N,-3.3,-95.1,-6.6,-17.5,2.0,-35.4
N=c1c(C(=O)NCc2ccc(F)cc2)cc2c(=O)n3ccccc3nc2n1CCCN1CCOCC1,69.3*,65.3*,-3.3,.,7.1,12.5
Cc1ccc(-c2ccc(C3C(C#N)=C(N)Oc4n[nH]c(C)c43)o2)cc1 (stereo unspecified),0.9,-29.6,-10.5,39.3*,7.5,3.4
COc1ccc(C2=CC3=CC(=O)C(C)(O)C(=O)C3=CO2)cc1 (stereo unspecified),.,.,.,-10.2,.,.

# Screens as filed in PubChem BioAssay.
